According to ChEMBL document CHEMBL3228043, “Alkylating nucleosides. 2. Synthesis and cytostatic activity of bromomethylpyrazole and pyrazole nitrogen mustard nucleosides” (1979):
≈ marks a conversion by molar mass, not a printed value.

system: HeLa; experiment: Cytostatic activity against human HeLa cells after 72 hrs by FCR-based colorimetric method; type: functional; conditions: read-out: ED50 (the source's name)
Summary of the method: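 HeLa cells seeded at 10⁵ cells/mL in Minimal Eagle's medium with 10% fetal calf serum in Leighton tubes at 37 °C; after 2-3 h attachment, compound added as suspension in sterile saline with 0.05% (v/v) Tween 80 (10% of final volume). Incubated 72 h at 37 °C; growth estimated from cell protein by Oyama-Eagle colorimetric method; 6-mercaptopurine positive control.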

For `CC(=O)OC[C@H]1O[C@@H](n2nc(CBr)cc2C(N)=O)[C@H](OC(C)=O)[C@@H]1OC(C)=O`, which EC50 is on record?
The EC50 was 2 µg/mL (≈ 4.33 µM).

With `CC(=O)OC[C@H]1O[C@@H](n2nc(CN(CCCl)CCCl)cc2C(N)=O)[C@H](OC(C)=O)[C@@H]1OC(C)=O` as the compound, how does the EC50 read?
Its EC50 is 35 µg/mL (≈ 66.9 µM).

Which EC50 does the source give for `CCOC(=O)c1cc(CBr)nn1[C@@H]1OC[C@@H](OC(C)=O)[C@@H](OC(C)=O)[C@H]1OC(C)=O` here?
Its EC50 is 2 µg/mL (≈ 4.07 µM).

How did the EC50 turn out when `CC(=O)OC[C@H]1O[C@@H](n2nc(CN(CCCl)CCCl)cc2C(N)=O)[C@H](OC(C)=O)[C@@H](OC(C)=O)[C@@H]1OC(C)=O` was run?
Its EC50 is greater than 100 µg/mL.

How did the EC50 turn out when `CC(=O)O[C@@H]1[C@H](OC(C)=O)[C@H](OC(C)=O)CO[C@H]1n1nc(CN(CCCl)CCCl)cc1C(N)=O` was run?
Its EC50 is 50 µg/mL (≈ 95.5 µM).

With `CCOC(=O)c1cc(CBr)nn1[C@H]1O[C@H](COC(C)=O)[C@@H](OC(C)=O)[C@H](OC(C)=O)[C@H]1OC(C)=O` as the compound, how does the EC50 read?
Its EC50 is 5 µg/mL (≈ 8.88 µM).

For `CC(=O)OC[C@H]1O[C@@H](n2nc(CBr)cc2C(N)=O)[C@H](OC(C)=O)[C@@H](OC(C)=O)[C@@H]1OC(C)=O`, which EC50 is on record?
The EC50 was 4 µg/mL (≈ 7.49 µM).

With `CCOC(=O)c1cc(CN(CCCl)CCCl)nn1[C@@H]1OC[C@@H](OC(C)=O)[C@@H](OC(C)=O)[C@H]1OC(C)=O` as the compound, how does the EC50 read?
The EC50 was greater than 100 µg/mL.

For `Br.NCc1cc(C(N)=O)n([C@@H]2O[C@H](CO)[C@@H](O)[C@H](O)[C@H]2O)n1`, which EC50 is on record?
Its EC50 is greater than 100 µg/mL.

With `Br.NCc1cc(C(N)=O)n([C@@H]2OC[C@@H](O)[C@@H](O)[C@H]2O)n1` as the compound, how does the EC50 read?
Its EC50 is greater than 100 µg/mL.

For `Sc1ncnc2nc[nH]c12` [MERCAPTOPURINE ANHYDROUS], which EC50 is on record?
Its EC50 is 0.1 µg/mL (≈ 0.657 µM).

`CCOC(=O)c1cc(CN(CCCl)CCCl)nn1[C@@H]1O[C@H](COC(C)=O)[C@@H](OC(C)=O)[C@H]1OC(C)=O` was tested. Which EC50 did it give?
The EC50 was greater than 100 µg/mL.

With `Br.NCc1cc(C(N)=O)n([C@@H]2O[C@H](CO)[C@@H](O)[C@H]2O)n1` as the compound, how does the EC50 read?
The EC50 was greater than 100 µg/mL.

With `CCOC(=O)c1cc(CBr)nn1[C@@H]1O[C@H](COC(C)=O)[C@@H](OC(C)=O)[C@H](OC(C)=O)[C@H]1OC(C)=O` as the compound, how does the EC50 read?
Its EC50 is 5 µg/mL (≈ 8.88 µM).

For `CCOC(=O)c1cc(CN(CCCl)CCCl)nn1[C@@H]1O[C@H](COC(C)=O)[C@@H](OC(C)=O)[C@H](OC(C)=O)[C@H]1OC(C)=O`, which EC50 is on record?
The EC50 was greater than 100 µg/mL.

Which EC50 does the source give for `CC(=O)OC[C@H]1O[C@@H](n2nc(C(N)=O)cc2CBr)[C@H](OC(C)=O)[C@@H]1OC(C)=O` here?
Its EC50 is 2 µg/mL (≈ 4.33 µM).

`CC(=O)O[C@@H]1[C@H](OC(C)=O)[C@H](OC(C)=O)CO[C@H]1n1nc(CBr)cc1C(N)=O` was tested. Which EC50 did it give?
The EC50 was 3 µg/mL (≈ 6.49 µM).

With `CCOC(=O)c1cc(CBr)nn1[C@@H]1O[C@H](COC(C)=O)[C@@H](OC(C)=O)[C@H]1OC(C)=O` as the compound, how does the EC50 read?
The EC50 was 2.5 µg/mL (≈ 5.09 µM).

`CCOC(=O)c1cc(CBr)n([C@@H]2O[C@H](COC(C)=O)[C@@H](OC(C)=O)[C@H](OC(C)=O)[C@H]2OC(C)=O)n1` was tested. Which EC50 did it give?
Its EC50 is 6 µg/mL (≈ 10.7 µM).
